Experimental data reported in ChEMBL document CHEMBL1155528, “1,4-dihydropyrazolo[4,3-d]imidazole phenyl derivatives: a novel type II Raf kinase inhibitors” (Bioorg Med Chem Lett, 2010).
Calls of active or inactive are those of the source. The rule behind the calls is not given here.

How the values were obtained:
[1] = (§1) Antiproliferative activity against human WM3629 cells after 24 hrs by MTT assay; format: functional; conditions: WM3629, 24 h
In short: (§2)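 WM3629 cells (Wistar Institute) were kept in Tu2% medium. GI50 was determined by MTT as for A375P: 5 × 10³ cells/well, 24 h settling, 12-point threefold serial dilutions, and absorbance at 590 nm.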

[2] = molecular target: T1, RAF proto-oncogene serine/threonine-protein kinase (Homo sapiens, UniProt P04049); assay: Inhibition of human cRAF using [33P-ATP] as a substrate by scintillation counting
T1 sequence (P04049 whole entry): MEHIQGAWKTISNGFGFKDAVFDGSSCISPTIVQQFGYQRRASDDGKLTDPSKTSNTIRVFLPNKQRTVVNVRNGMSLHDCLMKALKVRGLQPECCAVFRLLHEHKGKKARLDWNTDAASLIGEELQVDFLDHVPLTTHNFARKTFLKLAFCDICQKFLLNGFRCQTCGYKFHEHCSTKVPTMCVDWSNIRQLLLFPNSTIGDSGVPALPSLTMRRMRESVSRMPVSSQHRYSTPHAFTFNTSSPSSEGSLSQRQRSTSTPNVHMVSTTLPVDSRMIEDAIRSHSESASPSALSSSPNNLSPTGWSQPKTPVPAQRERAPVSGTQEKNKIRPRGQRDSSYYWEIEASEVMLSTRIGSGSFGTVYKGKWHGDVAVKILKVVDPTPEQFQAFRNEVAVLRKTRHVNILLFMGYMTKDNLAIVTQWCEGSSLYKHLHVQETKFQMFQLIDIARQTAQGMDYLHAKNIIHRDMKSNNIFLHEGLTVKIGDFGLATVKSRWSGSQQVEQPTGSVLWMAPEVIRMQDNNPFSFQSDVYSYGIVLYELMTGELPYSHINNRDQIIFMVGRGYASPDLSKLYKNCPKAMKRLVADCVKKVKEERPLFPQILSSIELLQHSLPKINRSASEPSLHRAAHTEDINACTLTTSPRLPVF
In short: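 Run 40 min at room temperature, then stopped with 3% phosphoric acid. Spotted on P30 filter mat, washed in 75 mM phosphoric acid and methanol, dried, and scintillation-counted. IC50 came from a profiler service.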

[3] = (§3) Antiproliferative activity against human A375P cells after 24 hrs by MTT assay; format: functional
In short: (§4)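 A375P cells (ATCC) grown in DMEM with 10% FBS and 1% penicillin/streptomycin at 37 °C, 5% CO2. Detached with 0.05% trypsin–0.02% EDTA, seeded at 5 × 10³ cells/well, and left 24 h before 12-point threefold serial dilutions were added. Viability was read by MTT reduction (CellTiter 96) at 590 nm, and GI50 was derived.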

WM3629 = assay: as §1; format: functional; in short: as §2
A375P = assay: as §3; format: functional; in short: as §4
[4] = molecular target: Macrophage colony-stimulating factor 1 receptor (Homo sapiens) (UniProt P07333); assay: Inhibition of human FMS; conditions: concentration not given here
In short: (§5)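 Tested in an outsourced 30-kinase profiling service panel at a single concentration of 10, with percent inhibition reported.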

[5] = molecular target: Ribosomal protein S6 kinase beta-1 (Homo sapiens) (UniProt P23443); assay: Inhibition of human p701S6K; conditions: concentration not given here; in short: as §5
[6] = molecular target: Angiopoietin-1 receptor (Homo sapiens) (UniProt Q02763); assay: Inhibition of human Tie2; conditions: concentration not given here; in short: as §5
[7] = molecular target: Cytoplasmic tyrosine-protein kinase BMX (Homo sapiens) (UniProt P51813); assay: Inhibition of human BMX; conditions: concentration not given here; in short: as §5
[8] = molecular target: Serine/threonine-protein kinase PLK1 (Homo sapiens) (UniProt P53350); assay: Inhibition of human PLK1; conditions: concentration not given here; in short: as §5
[9] = molecular target: Inhibitor of nuclear factor kappa-B kinase subunit beta (Homo sapiens) (UniProt O14920); assay: Inhibition of human IKK-beta; conditions: concentration not given here; in short: as §5
Chain of Inhibitor of nuclear factor kappa-B kinase subunit beta (Homo sapiens) (O14920 whole entry): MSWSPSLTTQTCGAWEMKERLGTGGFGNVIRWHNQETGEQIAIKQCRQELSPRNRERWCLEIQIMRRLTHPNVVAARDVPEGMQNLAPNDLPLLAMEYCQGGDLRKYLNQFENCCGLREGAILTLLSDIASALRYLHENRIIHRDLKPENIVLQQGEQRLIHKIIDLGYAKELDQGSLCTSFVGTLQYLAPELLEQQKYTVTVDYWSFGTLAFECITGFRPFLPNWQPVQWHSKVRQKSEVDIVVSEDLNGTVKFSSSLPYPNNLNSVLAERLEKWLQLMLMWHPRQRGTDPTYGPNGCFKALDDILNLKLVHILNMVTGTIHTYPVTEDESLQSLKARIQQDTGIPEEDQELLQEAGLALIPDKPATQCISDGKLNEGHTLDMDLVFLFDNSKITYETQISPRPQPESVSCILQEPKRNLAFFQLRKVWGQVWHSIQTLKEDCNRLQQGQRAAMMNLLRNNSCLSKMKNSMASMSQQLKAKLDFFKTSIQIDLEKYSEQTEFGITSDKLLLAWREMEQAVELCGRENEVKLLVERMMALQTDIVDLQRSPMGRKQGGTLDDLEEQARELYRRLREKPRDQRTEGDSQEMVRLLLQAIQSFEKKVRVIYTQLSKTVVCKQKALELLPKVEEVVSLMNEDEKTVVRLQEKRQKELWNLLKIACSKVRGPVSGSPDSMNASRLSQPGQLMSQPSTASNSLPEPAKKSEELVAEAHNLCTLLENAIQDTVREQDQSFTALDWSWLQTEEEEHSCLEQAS

[10] = molecular target: Tyrosine-protein kinase BTK (Homo sapiens) (UniProt Q06187); assay: Inhibition of human BTK; conditions: concentration not given here; in short: as §5
[11] = molecular target: Ephrin type-A receptor 1 (Homo sapiens) (UniProt P21709); assay: Inhibition of human EphA1; conditions: concentration not given here; in short: as §5
[12] = molecular target: Proto-oncogene tyrosine-protein kinase Src (Homo sapiens) (UniProt P12931); assay: Inhibition of human cSRC; conditions: concentration not given here; in short: as §5
[13] = molecular target: ALK tyrosine kinase receptor (Homo sapiens) (UniProt Q9UM73); assay: Inhibition of human ALK; conditions: concentration not given here; in short: as §5
[14] = molecular target: Cyclin-dependent kinase 2/cyclin E1 (Homo sapiens) (UniProt P24864+P24941); assay: Inhibition of human CDK2/cyclin E; format: protein-complex assay; conditions: concentration not given here; in short: as §5
[15] = molecular target: Insulin receptor (Homo sapiens) (UniProt P06213); assay: Inhibition of human IR; conditions: concentration not given here; in short: as §5
Chain of Insulin receptor (Homo sapiens) (P06213 28-758 limits assumed): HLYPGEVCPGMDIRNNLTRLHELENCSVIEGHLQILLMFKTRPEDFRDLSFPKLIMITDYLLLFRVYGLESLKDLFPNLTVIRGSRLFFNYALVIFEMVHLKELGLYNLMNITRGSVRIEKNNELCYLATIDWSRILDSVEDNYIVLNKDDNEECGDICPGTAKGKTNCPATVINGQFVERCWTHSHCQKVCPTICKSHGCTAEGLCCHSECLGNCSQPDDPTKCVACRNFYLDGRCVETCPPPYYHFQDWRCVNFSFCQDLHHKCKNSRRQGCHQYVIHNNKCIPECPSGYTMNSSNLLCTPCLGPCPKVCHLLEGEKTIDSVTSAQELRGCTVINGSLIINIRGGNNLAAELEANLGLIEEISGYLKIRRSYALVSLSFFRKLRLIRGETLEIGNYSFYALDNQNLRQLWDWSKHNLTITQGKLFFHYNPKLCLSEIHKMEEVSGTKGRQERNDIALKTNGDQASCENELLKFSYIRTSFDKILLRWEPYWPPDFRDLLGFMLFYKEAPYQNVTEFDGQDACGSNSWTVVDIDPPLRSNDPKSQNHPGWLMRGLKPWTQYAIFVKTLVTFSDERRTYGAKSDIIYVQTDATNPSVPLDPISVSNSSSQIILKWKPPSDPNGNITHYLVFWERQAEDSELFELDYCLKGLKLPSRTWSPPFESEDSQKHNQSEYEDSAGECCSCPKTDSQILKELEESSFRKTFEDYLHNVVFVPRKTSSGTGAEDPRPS
Chain of Insulin receptor (Homo sapiens) (P06213 763-1382 limits assumed): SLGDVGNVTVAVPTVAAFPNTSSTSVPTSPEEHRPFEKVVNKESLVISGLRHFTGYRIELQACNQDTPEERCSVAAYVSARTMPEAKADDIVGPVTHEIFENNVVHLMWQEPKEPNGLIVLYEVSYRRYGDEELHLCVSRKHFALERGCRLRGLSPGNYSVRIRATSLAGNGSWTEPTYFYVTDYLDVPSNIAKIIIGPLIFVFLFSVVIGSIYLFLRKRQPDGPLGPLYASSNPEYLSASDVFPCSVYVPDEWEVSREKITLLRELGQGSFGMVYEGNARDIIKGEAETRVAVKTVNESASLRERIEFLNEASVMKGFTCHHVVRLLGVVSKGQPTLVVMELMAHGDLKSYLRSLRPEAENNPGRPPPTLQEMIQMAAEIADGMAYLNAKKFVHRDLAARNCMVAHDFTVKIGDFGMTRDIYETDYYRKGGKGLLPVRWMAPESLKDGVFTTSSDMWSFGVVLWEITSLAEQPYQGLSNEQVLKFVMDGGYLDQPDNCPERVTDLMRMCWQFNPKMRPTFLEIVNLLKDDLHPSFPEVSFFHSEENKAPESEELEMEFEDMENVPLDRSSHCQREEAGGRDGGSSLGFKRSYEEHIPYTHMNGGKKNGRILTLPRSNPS

[16] = molecular target: Platelet-derived growth factor receptor alpha (Homo sapiens) (UniProt P16234); assay: Inhibition of human PDGFRalpha; conditions: concentration not given here; in short: as §5
[17] = molecular target: Tyrosine-protein kinase SYK (Homo sapiens) (UniProt P43405); assay: Inhibition of human SYK; conditions: concentration not given here
[18] = molecular target: Tyrosine-protein kinase receptor UFO (Homo sapiens) (UniProt P30530); assay: Inhibition of human AXL; conditions: concentration not given here; in short: as §5
Chain of Tyrosine-protein kinase receptor UFO (Homo sapiens) (P30530 whole entry): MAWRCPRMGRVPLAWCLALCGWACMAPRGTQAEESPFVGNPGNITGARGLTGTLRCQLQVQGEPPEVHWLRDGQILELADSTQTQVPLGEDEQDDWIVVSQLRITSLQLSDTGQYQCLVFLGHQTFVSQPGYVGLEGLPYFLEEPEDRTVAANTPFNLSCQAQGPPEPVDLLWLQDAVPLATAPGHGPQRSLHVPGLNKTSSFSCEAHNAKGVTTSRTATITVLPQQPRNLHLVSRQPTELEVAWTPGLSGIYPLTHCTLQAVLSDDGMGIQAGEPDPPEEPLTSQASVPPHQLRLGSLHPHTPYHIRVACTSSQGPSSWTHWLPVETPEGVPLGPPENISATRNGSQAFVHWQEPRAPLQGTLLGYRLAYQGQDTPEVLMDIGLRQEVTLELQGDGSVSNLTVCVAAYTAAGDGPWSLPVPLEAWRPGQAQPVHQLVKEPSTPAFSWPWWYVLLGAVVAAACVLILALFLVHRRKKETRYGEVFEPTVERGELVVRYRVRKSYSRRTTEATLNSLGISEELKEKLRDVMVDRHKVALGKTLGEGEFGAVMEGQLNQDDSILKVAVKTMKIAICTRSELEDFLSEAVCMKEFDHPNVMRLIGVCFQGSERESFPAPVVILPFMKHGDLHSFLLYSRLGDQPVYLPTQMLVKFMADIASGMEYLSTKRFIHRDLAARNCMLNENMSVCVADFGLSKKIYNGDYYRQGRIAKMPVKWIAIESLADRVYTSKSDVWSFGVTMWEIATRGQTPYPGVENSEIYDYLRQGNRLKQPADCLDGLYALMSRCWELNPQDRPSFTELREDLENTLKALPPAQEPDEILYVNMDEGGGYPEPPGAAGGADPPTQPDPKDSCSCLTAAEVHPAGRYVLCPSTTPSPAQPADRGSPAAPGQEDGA

[19] = molecular target: Vascular endothelial growth factor receptor 2 (Homo sapiens) (UniProt P35968); assay: Inhibition of human KDR; conditions: concentration not given here; in short: as §5
[20] = molecular target: Tyrosine-protein kinase JAK2 (Homo sapiens) (UniProt O60674); assay: Inhibition of human JAK2; conditions: concentration not given here; in short: as §5
[21] = molecular target: Aurora kinase A (Homo sapiens) (UniProt O14965); assay: Inhibition of human aurora A; conditions: concentration not given here; in short: as §5
Chain of Aurora kinase A (Homo sapiens) (O14965 whole entry): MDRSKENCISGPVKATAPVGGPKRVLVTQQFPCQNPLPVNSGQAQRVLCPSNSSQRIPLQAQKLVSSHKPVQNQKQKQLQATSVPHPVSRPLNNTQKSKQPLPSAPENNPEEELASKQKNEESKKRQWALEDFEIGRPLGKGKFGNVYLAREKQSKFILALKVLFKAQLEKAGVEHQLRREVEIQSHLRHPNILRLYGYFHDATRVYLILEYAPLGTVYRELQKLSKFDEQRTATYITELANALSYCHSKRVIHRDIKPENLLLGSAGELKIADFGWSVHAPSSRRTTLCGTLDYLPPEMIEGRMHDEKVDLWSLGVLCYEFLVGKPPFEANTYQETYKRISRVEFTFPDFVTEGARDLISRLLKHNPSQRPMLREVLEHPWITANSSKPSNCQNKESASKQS

[22] = molecular target: Mast/stem cell growth factor receptor Kit (Homo sapiens) (UniProt P10721); assay: Inhibition of human cKIT; conditions: concentration not given here; in short: as §5
Chain of Mast/stem cell growth factor receptor Kit (Homo sapiens) (P10721 whole entry): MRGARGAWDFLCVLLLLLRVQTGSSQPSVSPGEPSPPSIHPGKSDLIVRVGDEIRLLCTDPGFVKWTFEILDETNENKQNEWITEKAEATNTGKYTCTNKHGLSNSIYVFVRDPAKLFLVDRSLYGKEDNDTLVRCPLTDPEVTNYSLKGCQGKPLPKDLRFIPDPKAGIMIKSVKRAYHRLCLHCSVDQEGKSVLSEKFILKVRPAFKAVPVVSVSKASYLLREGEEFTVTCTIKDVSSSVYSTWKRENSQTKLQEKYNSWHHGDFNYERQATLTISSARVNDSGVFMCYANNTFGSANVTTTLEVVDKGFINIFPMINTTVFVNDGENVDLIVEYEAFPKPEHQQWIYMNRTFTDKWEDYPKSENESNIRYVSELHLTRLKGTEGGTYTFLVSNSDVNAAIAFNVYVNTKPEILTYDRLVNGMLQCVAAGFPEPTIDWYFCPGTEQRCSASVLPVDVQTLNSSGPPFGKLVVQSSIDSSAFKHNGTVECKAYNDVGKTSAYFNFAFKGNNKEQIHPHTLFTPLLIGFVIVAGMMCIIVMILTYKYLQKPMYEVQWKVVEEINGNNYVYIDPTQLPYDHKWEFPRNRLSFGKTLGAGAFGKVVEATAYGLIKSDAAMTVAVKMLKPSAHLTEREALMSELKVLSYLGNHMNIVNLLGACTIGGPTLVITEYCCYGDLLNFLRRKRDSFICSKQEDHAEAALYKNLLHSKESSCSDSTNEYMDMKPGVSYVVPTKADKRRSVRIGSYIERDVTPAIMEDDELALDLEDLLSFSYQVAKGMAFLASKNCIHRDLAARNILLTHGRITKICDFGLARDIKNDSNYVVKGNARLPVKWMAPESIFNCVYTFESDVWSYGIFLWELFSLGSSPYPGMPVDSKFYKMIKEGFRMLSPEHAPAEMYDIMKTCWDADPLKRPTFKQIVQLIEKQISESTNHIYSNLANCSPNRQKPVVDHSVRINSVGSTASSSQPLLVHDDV

[23] = molecular target: Receptor-type tyrosine-protein kinase FLT3 (Homo sapiens) (UniProt P36888); assay: Inhibition of human Flt3; conditions: concentration not given here; in short: as §5
[24] = molecular target: T1, RAF proto-oncogene serine/threonine-protein kinase; assay: Inhibition of human RAF; conditions: concentration not given here
In short: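 Human C-Raf (5–10 mU) incubated with 0.66 mg/mL myelin basic protein in 25 mM Tris pH 7.5, 0.02 mM EGTA, 10 mM Mg acetate. Spotted on P30 filter, washed in 75 mM phosphoric acid and methanol, then scintillation counted. Outsourced profiling service.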

[25] = molecular target: BDNF/NT-3 growth factors receptor (Homo sapiens) (UniProt Q16620); assay: Inhibition of human TrkB; conditions: concentration not given here; in short: as §5
[26] = molecular target: Hepatocyte growth factor receptor (Homo sapiens) (UniProt P08581); assay: Inhibition of human Met; conditions: concentration not given here; in short: as §5
[27] = molecular target: Fibroblast growth factor receptor 1 (Homo sapiens) (UniProt P11362); assay: Inhibition of human FGFR1; conditions: concentration not given here; in short: as §5
[28] = molecular target: Tyrosine-protein kinase ABL1 (Homo sapiens) (UniProt P00519); assay: Inhibition of human ABL; conditions: concentration not given here; in short: as §5
[29] = molecular target: Cyclin-dependent kinase 5/CDK5 activator 1 (Homo sapiens) (UniProt Q00535+Q15078); assay: Inhibition of human CDK5/p35; format: protein-complex assay; conditions: concentration not given here; in short: as §5
[30] = molecular target: Insulin-like growth factor 1 receptor (Homo sapiens) (UniProt P08069); assay: Inhibition of human IGF1R; conditions: concentration not given here; in short: as §5
Rattus norvegicus = organism: Rattus norvegicus; assay: Inhibition of rat AMPK; conditions: concentration not given here
In short: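 Part of an outsourced radiometric kinase panel of 30 kinases, tested at a single concentration of 10 µM. Read-out is percent inhibition of kinase activity.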

[31] = molecular target: Casein kinase II (Homo sapiens) (UniProt P67870+P68400+P19784); assay: Inhibition of human CK2; format: protein-complex assay; conditions: concentration not given here; in short: as §5

Work on `Cc1ccc(NC(=O)Nc2cc(N3CCOCC3)cc(C(F)(F)F)c2)cc1-c1nc2c(cnn2Cc2ccccc2)[nH]1` yielded a GI50 [1] of 0.72 µM, an IC50 ([2]; read-out: IC50) of 0.156 µM and a GI50 [3] of 4.29 µM.

`Cc1ccc(NC(=O)Nc2c(F)cc(F)c(C)c2F)cc1-c1nc2c(cnn2Cc2ccccc2)[nH]1` showed a GI50 [1] of 1.29 µM and a GI50 [3] of 7.73 µM.

For `Cc1ccc(NC(=O)c2cc(N3CCOCC3)cc(C(F)(F)F)c2)cc1-c1nc2[nH]ncc2[nH]1`, the GI50 (WM3629) was “inactive” and the GI50 (A375P) was “inactive”.

For `O=C(Nc1ccc(-c2nc3c(cnn3Cc3ccccc3)[nH]2)cc1)Nc1ccc(Cl)c(Cl)c1`, the GI50 [1] was 42.8 µM and the GI50 [3] was over 100 µM.

`COc1ccc(Cn2ncc3c2nc(-c2ccc(NC(=O)Nc4cc(Cl)cc(C(F)(F)F)c4)cc2C)n3C)cc1` showed a GI50 [1] of 3.77 µM and a GI50 [3] of 51.5 µM.

In the case of `Cc1ccc(NC(=O)Nc2cc(N3CCOCC3)cc(C(F)(F)F)c2)cc1-c1nc2c(cnn2Cc2ccccc2)n1C`, the GI50 [1] is reported as over 100 µM and the GI50 [3] is reported as over 100 µM.

With `COc1ccc(Cn2ncc3[nH]c(-c4ccc(NC(=O)Nc5nc6ccc(C)cc6s5)cc4C)nc32)cc1` the GI50 (WM3629) was “inactive” and the GI50 (A375P) was “inactive”.

For `Cc1ccc(NC(=O)Nc2cc(Cl)cc(C(F)(F)F)c2)cc1-c1nc2c(cnn2Cc2ccccc2)[nH]1`, the GI50 [1] was 0.85 µM, the IC50 ([2]; read-out: IC50) was 0.076 µM and the GI50 [3] was 3.79 µM.

For `Cc1cc(NC(=O)Nc2cc(Cl)cc(C(F)(F)F)c2)ccc1-c1nc2c(cnn2Cc2ccccc2)n1C`, the GI50 [1] was 0.56 µM, the IC50 [2] was “Not Active” and the GI50 [3] was 4.16 µM.

With `COc1ccc(Cn2ncc3[nH]c(-c4cc(NC(=O)Nc5ccc(Cl)c(Cl)c5)ccc4C)nc32)cc1` the GI50 [1] was 1.35 µM, the IC50 ([2]; read-out: IC50) was 0.839 µM and the GI50 [3] was 15.3 µM.

With `Cc1c(F)cc(F)c(NC(=O)Nc2ccc(-c3nc4c(cnn4Cc4ccccc4)[nH]3)cc2)c1F` the GI50 [1] was 0.98 µM and the GI50 [3] was 51.7 µM.

Work on `Cc1ccc(NC(=O)Nc2cc(Cl)cc(C(F)(F)F)c2)cc1-c1nc2c(cnn2Cc2ccccc2)n1C` yielded a GI50 [1] of 5.85 µM and a GI50 [3] of 56.3 µM.

For `Cc1cc(NC(=O)Nc2cc(N3CCOCC3)cc(C(F)(F)F)c2)ccc1-c1nc2[nH]ncc2[nH]1`, the GI50 (WM3629) was “inactive” and the GI50 [3] was over 100 µM.

For `Cc1ccc2nc(NC(=O)Nc3ccc(-c4nc5[nH]ncc5[nH]4)c(C)c3)sc2c1`, the GI50 (WM3629) was “inactive” and the GI50 (A375P) was “inactive”.

Compound `Cc1cn(-c2cc(NC(=O)Nc3ccc(-c4nc5[nH]ncc5[nH]4)c(C)c3)cc(C(F)(F)F)c2)cn1` has an inhibition [4] of 42%, an inhibition [5] of 4% and an inhibition [6] of 82%. It also gave an inhibition [7] of 16%, an inhibition [8] of 8% and an inhibition [9] of 16%. The inhibition [10] was 10%, the inhibition [11] was 30% and the inhibition [12] was 20%. For the same compound, the inhibition [13] was 61%, the inhibition [14] was 33% and the inhibition [15] was 0%. It also gave an inhibition [16] of 0%, an inhibition [17] of 16% and a GI50 [1] of 0.86 µM. The inhibition [18] was 6%, the IC50 ([2]; read-out: IC50) was 0.05 µM and the inhibition [19] was 8%. The inhibition [20] was 0%, the inhibition [21] was 10% and the inhibition [22] was 0%. The inhibition [23] was 53%, the inhibition [24] was 96% and the inhibition [25] was 62%. It also gave an inhibition [26] of 0%, an inhibition [27] of 26% and an inhibition [28] of 37%. It also gave an inhibition [29] of 0%, an inhibition [30] of 35% and an inhibition (Rattus norvegicus) of 5%. It also gave a GI50 [3] of 2.24 µM and an inhibition [31] of 8%.

In the case of `COc1ccc(Cn2ncc3[nH]c(-c4ccc(NC(=O)Nc5cc(N6CCOCC6)cc(C(F)(F)F)c5)cc4C)nc32)cc1`, the GI50 [1] is reported as over 100 µM and the GI50 [3] is reported as over 100 µM.

In the case of `O=C(Nc1ccc(-c2nc3c(cnn3Cc3ccccc3)[nH]2)cc1)Nc1cc(Cl)cc(C(F)(F)F)c1`, the GI50 [1] is reported as 0.75 µM, the IC50 ([2]; read-out: IC50) is reported as 0.37 µM and the GI50 [3] is reported as 6.65 µM.

In the case of `CNC(=O)c1cc(Oc2ccc(NC(=O)Nc3ccc(Cl)c(C(F)(F)F)c3)cc2)ccn1` [SORAFENIB], the GI50 [1] is reported as 0.65 µM and the GI50 [3] is reported as 5.58 µM.

`COc1ccc(Cn2ncc3[nH]c(-c4cc(NC(=O)Nc5cc(Cl)cc(C(F)(F)F)c5)ccc4C)nc32)cc1` showed a GI50 [1] of over 100 µM and a GI50 [3] of over 100 µM.

`Cc1ccc(NC(=O)c2cc(Cl)cc(C(F)(F)F)c2)cc1-c1nc2c(cnn2Cc2ccccc2)[nH]1` showed a GI50 [1] of 1.14 µM, an IC50 ([2]; read-out: IC50) of 0.146 µM and a GI50 [3] of 2.06 µM.

In the case of `Cc1ccc(NC(=O)Nc2cccc(Cl)c2Cl)cc1-c1nc2[nH]ncc2[nH]1`, the GI50 (WM3629) is reported as “inactive” and the GI50 (A375P) is reported as “inactive”.

Compound `Cc1cc(NC(=O)Nc2cc(Cl)cc(C(F)(F)F)c2)ccc1-c1nc2[nH]ncc2[nH]1` has a GI50 [1] of 14.4 µM and a GI50 [3] of over 100 µM.

In the case of `Cc1cc(NC(=O)Nc2cccc(Cl)c2Cl)ccc1-c1nc2[nH]ncc2[nH]1`, the GI50 (WM3629) is reported as “inactive” and the GI50 (A375P) is reported as “inactive”.

Compound `COc1ccc(Cn2ncc3[nH]c(-c4cc(NC(=O)Nc5c(F)cc(F)c(C)c5F)ccc4C)nc32)cc1` has a GI50 [1] of over 100 µM and a GI50 [3] of over 100 µM.

Work on `Cc1ccc(NC(=O)Nc2cc(Cl)cc(C(F)(F)F)c2)cc1-c1nc2[nH]ncc2[nH]1` yielded a GI50 [1] of over 100 µM and a GI50 [3] of over 100 µM.
